Measurements: ChEMBL document CHEMBL3593166, “Hybrid chemistry. Part 4: Discovery of etravirine-VRX-480773 hybrids as potent HIV-1 non-nucleoside reverse transcriptase inhibitors” (Bioorg Med Chem, 2015)
Active and inactive are the calls of the source. The calls are words filed in the database; no cut-off is given here.

What was measured:
[1] = system: Human immunodeficiency virus 1; test: Antiviral activity against HIV1 3B infected in human MT4 cells assessed as inhibition of virus-induced cytopathicity incubated for 4 days by MTT method; assay type: functional, organism-based; conditions: Human immunodeficiency virus 1, 3B, MT4, 96 h
Procedure, shortened: (§1)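 Virus stocks titrated in MT-4 cells as CCID50. MT-4 cells at 1 × 10^5 cells/mL infected at MOI 0.02 (HIV-1 IIIB or HIV-2 ROD), then plated immediately over serial compound dilutions (DMSO stocks, 50 mM or higher). After 4 days at 37 °C, viable cells counted by MTT. EC50 from means of at least three separate experiments.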

[2] = Selectivity index, ratio of CC50 for human MT4 cells to EC50 for HIV1 3B infected in human MT4 cells; assay type: toxicity, cell-based; conditions: HIV1 3B infected MT4 cells, read-out: Ratio CC50/EC50
Procedure, shortened: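 SI calculated as CC50 in uninfected MT-4 cells divided by EC50 against WT HIV-1 IIIB. Both come from the 4-day MTT assays at 37 °C; infection was at MOI 0.02 with cells at 1 × 10^5 cells/mL.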

[3] = Cytotoxicity against human MT4 cells assessed as reduction in cell viability incubated for 4 days MTT method; assay type: cell-based
Procedure, shortened: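 Uninfected MT-4 cells at 1 × 10^5 cells/mL exposed to serial compound dilutions (DMSO stocks, 50 mM or higher) in parallel with the antiviral test. Viability read by MTT after 4 days at 37 °C. CC50 is the concentration lowering viability by 50%. Values are means of at least three experiments.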

[4] = system: Human immunodeficiency virus 1; test: Antiviral activity against HIV1 RES056 expressing reverse transcriptase K103N + Y181C mutant infected in human MT4 cells assessed as inhibition of virus-induced cytopathicity incubated for 4 days by MTT method; assay type: functional, organism-based; conditions: Human immunodeficiency virus 1, RES056, MT4, 96 h
Procedure, shortened: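 Serial compound dilutions in MT-4 cells (1 × 10^5 cells/mL) infected at MOI 0.02 with K103N+Y181C double-mutant HIV-1. Cells added to compound right after infection and incubated 4 days at 37 °C. Viable cells counted by MTT and EC50 derived. Cytotoxicity run in parallel on uninfected cells. Values are the mean of at least three experiments.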

[5] = system: Human immunodeficiency virus 2; test: Antiviral activity against HIV2 ROD infected in human MT4 cells assessed as inhibition of virus-induced cytopathicity incubated for 4 days by MTT method; assay type: functional, organism-based; conditions: Human immunodeficiency virus 2, ISOLATE ROD, MT4, 96 h; procedure, shortened: as §1
[6] = system: Human immunodeficiency virus 1; test: Antiviral activity against HIV1 3B infected in human MT4 cells […] at 100 fold antiviral EC50 level added 3 to 5 hrs post infection and measured 31 hrs post infection by p24 enzyme-linked immunosorbent assay; assay type: functional, organism-based
Procedure, shortened: (§2)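 MT-4 cells infected with WT HIV-1 at m.o.i. 0.5; after 1 h adsorption, seeded at 45,000 cells/well, 37°C. Compounds added at 0, 1, 2, 3, 4, 5, 6, 7, 8, 9, 24 or 25 h post-infection. Reference agents at fixed levels (ETV 0.19 µM); hybrids at 100-fold their MT-4/MTT EC50. Virus production measured by p24 ELISA at 31 h post-infection.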

[7] = molecular target: Human immunodeficiency virus type 1 reverse transcriptase (Human immunodeficiency virus 1, UniProt Q72547); test: Inhibition of HIV1 recombinant wild type reverse transcriptase p66/p51 assessed as reduction in biotin deoxyuridine triphosphate (biotin-dUTP) incorporation using poly(rA)/oligo (dT)16 template and primer by spectrofluorometry
[8] = system: Human immunodeficiency virus 1; test: Antiviral activity against HIV1 3B infected in human MT4 cells […] added 3 to 5 hrs post infection and measured 31 hrs post infection by p24 enzyme-linked immunosorbent assay; assay type: functional, organism-based
Procedure, shortened: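 MT-4 cells infected with WT HIV-1 at m.o.i. 0.5 and allowed 1 h adsorption, then seeded at 45,000 cells/well at 37 °C. Compound added at set times from 0 to 25 h post-infection. Virus production read by p24 ELISA at 31 h post-infection.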

[9] = system: Human immunodeficiency virus 1; test: Antiviral activity against HIV1 3B infected in human MT4 cells […] at 0.19 uM added 3 to 5 hrs post infection and measured 31 hrs post infection by p24 enzyme-linked immunosorbent assay; assay type: functional, organism-based; procedure, shortened: as §2

| Structure (SMILES) | EC50 [1] | selectivity ratio [2] | CC50 at 96 h [3] | EC50 [4] | EC50 [5] | inhibition [6] | IC50 [7] | inhibition [8] | inhibition [9] |
| --- | --- | --- | --- | --- | --- | --- | --- | --- | --- |
| NS(=O)(=O)c1ccc(NC(=O)CSc2nnc(Br)n2-c2ccc(C3CC3)c3ccccc23)c(Cl)c1 | 0.00014 µM | 41600 | 5.82 µM | 0.00023 µM | – | – | – | – | – |
| Cc1ccc(NC(=O)CSc2nccc(Oc3c(C)cc(C#N)cc3C)n2)cc1 | 5.1 µM | > 61 | > 309 µM | > 309 µM | > 309 µM | – | – | – | – |
| Cc1cc(C#N)cc(C)c1Oc1ccnc(SCC(=O)Nc2ccccc2Cl)n1 | 0.24 µM | > 1220 | > 294 µM | ≥ 10.9 µM | > 294 µM | Active | 0.473 µM | – | – |
| Cc1cc(C#N)cc(C)c1Oc1ccnc(SCC(=O)Nc2ccc(F)cc2)n1 | 8 µM | > 38 | > 306 µM | > 306 µM | > 306 µM | – | – | – | – |
| Cc1ccccc1NC(=O)CSc1nccc(Oc2c(C)cc(C#N)cc2C)n1 | 5.9 µM | > 52 | > 309 µM | > 309 µM | > 309 µM | – | – | – | – |
| Cc1cc(C#N)cc(C)c1Oc1ccnc(SCC(=O)Nc2ccccc2)n1 | > 320 µM | – | > 320 µM | > 320 µM | > 320 µM | – | – | – | – |
| Cc1cc(C#N)cc(C)c1Oc1ccnc(SCC(=O)Nc2ccc(C#N)cc2F)n1 | 6 µM | > 48 | > 288 µM | > 288 µM | > 288 µM | – | – | – | – |
| Cc1cc(C#N)cc(C)c1Oc1ccnc(SCC(=O)Nc2ccc(Cl)cc2Cl)n1 | 1.2 µM | > 227 | > 272 µM | > 272 µM | > 272 µM | – | – | – | – |
| COc1ccc(NC(=O)CSc2nccc(Oc3c(C)cc(C#N)cc3C)n2)cc1 | 7.3 µM | ≥ 9 | ≥ 69 µM | > 69 µM | > 69 µM | – | – | – | – |
| Cc1cc(C#N)cc(C)c1Oc1ccnc(SCC(=O)Nc2cc(Cl)cc(Cl)c2)n1 | 10.8 µM | > 3.7 | ≥ 41 µM | > 41 µM | > 41 µM | – | – | – | – |
| Cc1cc(C#N)cc(C)c1Oc1ccnc(SCC(=O)Nc2cccc([N+](=O)[O-])c2)n1 | 41 µM | > 7 | > 287 µM | > 287 µM | > 287 µM | – | – | – | – |
| Cc1cc(S(N)(=O)=O)ccc1NC(=O)CSc1nccc(Oc2c(C)cc(C#N)cc2C)n1 | 0.81 µM | 57 | 46 µM | > 46 µM | > 46 µM | Active | 2.77 µM | – | – |
| Cc1cc(C#N)cc(C)c1Oc1ccnc(SCC(=O)Nc2ccc(Br)cc2)n1 | 1.4 µM | 17 | 24 µM | > 24 µM | > 24 µM | – | – | – | – |
| Cc1cc(C#N)cc(C)c1Oc1ccnc(SCC(=O)Nc2cccc(Cl)c2)n1 | 8 µM | > 37 | > 294 µM | > 294 µM | > 294 µM | – | – | – | – |
| Cc1cc(C#N)cc(C)c1Oc1ccnc(SCC(=O)Nc2ccccc2[N+](=O)[O-])n1 | 0.34 µM | > 844 | > 287 µM | > 287 µM | > 287 µM | Active | 1.17 µM | – | – |
| Cc1cc(C#N)cc(C)c1Oc1ccnc(SCC(=O)Nc2ccc(Cl)c(Cl)c2)n1 | 5.3 µM | 17 | 89 µM | > 89 µM | > 89 µM | – | – | – | – |
| Cc1ccnc2c1NC(=O)c1cccnc1N2C1CC1 | – | – | – | – | – | – | – | Active | – |
| Cc1cc(C#N)cc(C)c1Oc1ccnc(SCC(=O)Nc2ccc([N+](=O)[O-])cc2)n1 | 1.4 µM | > 205 | > 287 µM | > 287 µM | > 287 µM | – | – | – | – |
| Cc1cc(C#N)cc(C)c1Oc1ccnc(SCC(=O)Nc2ccc(S(N)(=O)=O)cc2)n1 | 7.9 µM | > 34 | > 266 µM | > 266 µM | > 266 µM | – | – | – | – |
| Cc1cc(C#N)cc(C)c1Oc1ccnc(SCC(=O)Nc2ccc(C#N)cc2)n1 | 4.3 µM | > 70 | > 301 µM | > 301 µM | > 301 µM | – | – | – | – |
| Cc1cc(C#N)cc(C)c1Oc1ccnc(SCC(=O)Nc2ccc(O)cc2)n1 | 8.3 µM | 9 | 71 µM | > 71 µM | > 71 µM | – | – | – | – |
| Cc1cc(C#N)cc(C)c1Oc1ccnc(SCC(=O)Nc2cccc(F)c2)n1 | 8.1 µM | > 38 | > 306 µM | > 306 µM | > 306 µM | – | – | – | – |
| Cc1cc(C#N)cc(C)c1Oc1ccnc(SCC(=O)Nc2ccc(Cl)cc2)n1 | 3.9 µM | > 75 | > 294 µM | > 294 µM | > 294 µM | – | – | – | – |
| CC(C)Nc1cccnc1N1CCN(C(=O)c2cc3cc(NS(C)(=O)=O)ccc3[nH]2)CC1 [DELAVIRDINE] | – | > 67 | > 44 µM | > 44 µM | – | – | – | – | – |
| Cc1cc(C#N)cc(C)c1Oc1nc(Nc2ccc(C#N)cc2)nc(N)c1Br [ETRAVIRINE] | – | > 1120 | > 4.6 µM | – | – | – | – | – | Active |
